For data set [1], the system named is Escherichia coli. The data set can be described thus: Induction of inner membrane permeabilization in Escherichia coli ATCC 25922 at 20 ug/ml measured every 2 mins for 12 mins by propidium iodide staining based fluorescence assay. The class given is functional, organism-based. Summed up: (§1)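 Mid-log cells (~10^8 CFU/mL) pre-incubated with propidium iodide (10 µM, 50 µL), 30 min for S. aureus and 40 min for E. coli. Fluorescence (ex 535/em 617 nm) read for 8 min, then compound added to 20 µg/mL final and monitored every 2 min for 12 min. Water-treated control.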

The subject of data set [2] is Staphylococcus aureus. Nature of the data set: Induction of inner membrane permeabilization in Staphylococcus aureus ATCC 29213 at 20 ug/ml measured every 2 mins for 12 mins by propidium iodide staining based fluorescence assay. The class given is functional, organism-based. Summed up: as §1
The subject of data set [3] is Escherichia coli. The data set can be described thus: Antibacterial activity against Escherichia coli ATCC 25922 after 16 to 20 hrs by broth microdilution method. Type of data set: functional. Summed up:
(§2)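 Broth microdilution per CLSI in cation-adjusted Mueller-Hinton broth; 4-6 h cultures (~10⁸ CFU/mL) diluted to ~10⁶ CFU/mL and mixed 1:1 with twofold dilutions of water-dissolved compound (256 to 0.5 µg/mL). Incubated 16-20 h at 37 °C; MIC read visually. Each concentration run in duplicate, whole experiment repeated at least twice. MRSA, KPC and NDM-1 strains were clinical isolates.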
For orientation: In broth dilution the organism is exposed to a series of concentrations in liquid medium.

Data set [4] has as its system Enterococcus faecalis. Nature of the data set: Antibacterial activity against Enterococcus faecalis after 16 to 20 hrs by broth microdilution method. Type of data set: functional. Summed up: as §2
Data set [5] is described as follows: Hemolytic activity in sheep RBC after 1 hr. The class given is ADME, cell-based, Ovis aries, Erythrocyte. Conditions: sheep red blood cells (erythrocytes). In outline:
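Sheep RBCs suspended at 5% in PBS; 150 µL added to 50 µL compound dilutions (5120 to 10 µg/mL series). Incubated 1 h at 37 °C, then centrifuged; supernatant absorbance read at 540 nm. Lysis (%) = (A−A0)/(Atotal−A0)×100, with untreated 5% RBC as A0 and 0.1% Triton X-100 as total.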

Data set [6] has as its system Salmonella enterica. Nature of the data set: Antibacterial activity against Salmonella enterica after 16 to 20 hrs by broth microdilution method. Type of data set: functional. Summed up: as §2
Data set [7] concerns Escherichia coli. The data set can be described thus: Induction of cytoplasmic membrane depolarization in Escherichia coli ATCC 25922 at 20 ug/ml measured every 2 mins for 12 mins by diSC35 staining based fluorescence assay. Type of data set: functional, organism-based. In outline:
(§3)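 Mid-log cells (4–6 h) pelleted, washed and resuspended (~10^8 CFU/mL) in PBS for S. aureus, or in 5 mM HEPES, 5 mM glucose and 100 mM KCl (1:1:1) for E. coli. Preloaded with diSC35 (10 µM, 50 µL), 30 min for S. aureus and 40 min plus EDTA (200 µM, 50 µL) for E. coli. Baseline read 8 min (ex 622/em 670 nm), then compound added to 20 µg/mL final and read every 2 min for 12 min. Water control.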

Data set [8] has as its system Staphylococcus aureus. The data set can be described thus: Antibacterial activity against Staphylococcus aureus ATCC 29213 after 16 to 20 hrs by broth microdilution method. The class given is functional. In outline: (§4)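 CLSI broth microdilution in cation-adjusted Mueller-Hinton broth. A 4-6 h culture was diluted to about 10⁶ CFU/mL and mixed 1:1 with twofold compound dilutions (256–0.5 µg/mL before mixing) prepared from aqueous stocks. Plates were incubated at 37 °C for 16-20 h. Each concentration was tested in duplicate, and the experiment was repeated at least twice.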

The subject of data set [9] is Staphylococcus aureus. Nature of the data set: Induction of cytoplasmic membrane depolarization in Staphylococcus aureus ATCC 29213 at 20 ug/ml measured every 2 mins for 12 mins by diSC35 staining based fluorescence assay. Type of data set: functional, organism-based. In outline:
as §3

Data set [10] concerns Escherichia coli. The data set can be described thus: Induction of outer membrane permeabilization in Escherichia coli ATCC 25922 at 20 ug/ml measured every 2 mins for 12 mins by NPN staining based fluorescence assay. The class given is functional, organism-based. In outline:
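Mid-log E. coli (~10^8 CFU/mL) in black plates pre-incubated about 40 min with NPN (10 µM, 50 µL). Baseline read 8 min (ex 350/em 420 nm), then compound added to 20 µg/mL final and fluorescence followed every 2 min for 12 min. Water-treated control.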

Data set [11] relates to Staphylococcus aureus. Nature of the data set: Antibacterial activity against methicillin-resistant Staphylococcus aureus isolate M3 after 16 to 20 hrs by broth microdilution method. The class given is functional. Summed up:
as §4

The test system of data set [12] is Staphylococcus aureus. Nature of the data set: Antibacterial activity against methicillin-resistant Staphylococcus aureus isolate M4 after 16 to 20 hrs by broth microdilution method. Type of data set: functional. Summed up: as §4
The subject of data set [13] is Staphylococcus aureus. Nature of the data set: Antibacterial activity against methicillin-resistant Staphylococcus aureus isolate M1 after 16 to 20 hrs by broth microdilution method. Type of data set: functional. In outline: as §4
In data set [14] the test system is Staphylococcus aureus. The data set can be described thus: Antibacterial activity against methicillin-resistant Staphylococcus aureus isolate M10 after 16 to 20 hrs by broth microdilution method. Type of data set: functional. In outline: as §4
The test system of data set [15] is Staphylococcus aureus. Nature of the data set: Antibacterial activity against methicillin-resistant Staphylococcus aureus isolate M5 after 16 to 20 hrs by broth microdilution method. Type of data set: functional. Summed up: as §4
Data set [16] has as its system Staphylococcus aureus. The data set can be described thus: Antibacterial activity against methicillin-resistant Staphylococcus aureus isolate M6 after 16 to 20 hrs by broth microdilution method. The class given is functional. In outline: as §4
Data set [17] relates to Staphylococcus aureus. The data set can be described thus: Antibacterial activity against methicillin-resistant Staphylococcus aureus after 16 to 20 hrs by broth microdilution method. Type of data set: functional. In outline: as §4
Data set [18] has as its system Staphylococcus aureus. The data set can be described thus: Antibacterial activity against methicillin-resistant Staphylococcus aureus isolate M8 after 16 to 20 hrs by broth microdilution method. Type of data set: functional. In outline:
as §4

Data set [19] has as its system Staphylococcus aureus. The data set can be described thus: Antibacterial activity against methicillin-resistant Staphylococcus aureus isolate M7 after 16 to 20 hrs by broth microdilution method. Type of data set: functional. In outline:
as §4

Data set [20] deals with Staphylococcus aureus. Nature of the data set: Antibacterial activity against methicillin-resistant Staphylococcus aureus isolate M2 after 16 to 20 hrs by broth microdilution method. The class given is functional. Summed up:
as §4

Data set [21] concerns Staphylococcus aureus. Nature of the data set: Antibacterial activity against methicillin-resistant Staphylococcus aureus isolate M9 after 16 to 20 hrs by broth microdilution method. Type of data set: functional. Summed up: as §4

SMILES strings stand for the structures. Active and inactive are the calls of the source. No cut-off for these calls is given here.

Among the data in ChEMBL document CHEMBL4130549, “Synthesis and bioactivities study of new antibacterial peptide mimics: The dialkyl cationic amphiphiles” (Eur J Med Chem, 2018) are Activity, MIC and HC50 values, retold here.

For orientation: MIC means the lowest concentration that inhibits growth of the organism. As a reminder, the HC50 is the concentration that lyses half of the red blood cells. A high value points to weaker haemolysis.

Regarding `CCN(CC)C(=O)[C@@H](N)CCCCN.Cl.Cl`, the result in data set [1], in [2], in data set [7], in data set [9] and in data set [10] was Active. Moreover, the minimal inhibitory concentration (MIC) in data set [3], in [4], in data set [6] and in [8] was above 128 µg/mL in each case. This compound showed an HC50 at 1 h in [5] above 1000 µg/mL.

On to `CCCCCCCCN(CCCCCCCC)C(=O)[C@@H](N)Cc1ccccc1.Cl`, for which the result in data set [1], in data set [2], in [7], in data set [9] and in data set [10] was Active. Further, the MIC in data set [11] is 16 µg/mL; in [12] it was 16 µg/mL; in data set [3], above 128 µg/mL; in [4], 128 µg/mL; in data set [6], above 128 µg/mL; in data set [13], 32 µg/mL. For the same compound, the MIC in [14] was found to be 32 µg/mL; in data set [15] it was 32 µg/mL; in data set [16], 32 µg/mL; in data set [8], 8 µg/mL; in data set [17], 32 µg/mL; in data set [18], 32 µg/mL. Also, the minimum inhibitory concentration (MIC) in data set [19] was found to be 16 µg/mL; in data set [20], 16 µg/mL; in data set [21], 32 µg/mL. The HC50 at 1 h in data set [5] is above 1000 µg/mL.

Regarding `CCCCCCCCCCN(CCCCCCCCCC)C(=O)[C@@H](N)CO.Cl`, the outcome in data set [1], in data set [2], in data set [7], in data set [9] and in [10] was Active. For the same compound, the minimum inhibitory concentration (MIC) was 4 µg/mL in data set [11]; 4 µg/mL in data set [12]; above 128 µg/mL in data set [3]; 8 µg/mL in data set [4]; above 128 µg/mL in data set [6]; 16 µg/mL in data set [13]. The MIC in data set [14] turned out to be 16 µg/mL; in data set [15], 16 µg/mL; in data set [16], 8 µg/mL; in data set [8], 8 µg/mL; in data set [17], 16 µg/mL; in [18] it was 16 µg/mL. For the same compound, the minimum inhibitory concentration (MIC) in data set [19] came to 8 µg/mL; in data set [20], 4 µg/mL; in [21], 16 µg/mL. For the same compound, the HC50 at 1 h in data set [5] is above 1000 µg/mL.

On to `CCCCCCN(CCCCCC)C(=O)[C@@H](N)CCCCN.Cl.Cl`, for which the result in [1], in data set [2], in data set [7], in data set [9] and in data set [10] was Active. The minimum inhibitory concentration (MIC) in data set [3], in data set [4], in data set [6] and in data set [8] was 64 µg/mL each time. Further, the HC50 at 1 h in [5] was 496 µg/mL.

Take `CCCCCN(CCCCC)C(=O)[C@@H](N)CCCCN.Cl.Cl`: the outcome in data set [1], in data set [2], in [7], in [9] and in data set [10] was Active. Further, the minimum inhibitory concentration (MIC) in data set [3], in data set [4], in [6] and in [8] was 128 µg/mL each time. In data set [5], this compound displayed an HC50 at 1 h of 576 µg/mL.

In the case of `C[C@@H](O)[C@H]1C(=O)N2C(C(=O)O)=C(S[C@@H]3CN[C@H](C(=O)N(C)C)C3)[C@H](C)[C@H]12` [MEROPENEM], in data set [3], the minimal inhibitory concentration (MIC) is below 0.125 µg/mL.

For the compound `CCCCN(CCCC)C(=O)[C@@H](N)CCCCN.Cl.Cl`, the result in [1], in data set [2], in data set [7], in data set [9] and in data set [10] was Active. Moreover, the minimum inhibitory concentration (MIC) was above 128 µg/mL in data set [3], 128 µg/mL in [4], 128 µg/mL in data set [6] and above 128 µg/mL in data set [8]. The compound also returned an HC50 at 1 h in [5] of 743 µg/mL.

Take `CCCCCCCCCCN(CCCCCCCCCC)C(=O)[C@H](N)CO.Cl`: the result in data set [1], in data set [2], in data set [7], in data set [9] and in data set [10] was Active. Besides, the MIC was 32 µg/mL in data set [11]; 32 µg/mL in data set [12]; above 128 µg/mL in data set [3]; 32 µg/mL in [4]; above 128 µg/mL in data set [6]; 32 µg/mL in [13]. Further, the MIC in data set [14] turned out to be 32 µg/mL; in data set [15] it was 32 µg/mL; in [16], 32 µg/mL; in data set [8], 16 µg/mL; in data set [17], 32 µg/mL; in data set [18] it was 32 µg/mL. Moreover, the minimal inhibitory concentration (MIC) in data set [19], in data set [20] and in data set [21] was 32 µg/mL each time. The HC50 at 1 h in [5] was above 1000 µg/mL.

Turning to `CCCCCCCCN(CCCCCCCC)C(=O)[C@@H](N)CC(C)C.Cl`, the outcome in data set [1], in data set [2], in [7], in [9] and in [10] was Active. The minimum inhibitory concentration (MIC) in [11] was 2 µg/mL; in data set [12], 2 µg/mL; in data set [3], 64 µg/mL; in data set [4], 2 µg/mL; in [6] it was above 128 µg/mL; in data set [13], 4 µg/mL. In addition, the MIC came to 4 µg/mL in [14]; 4 µg/mL in data set [15]; 4 µg/mL in [16]; 2 µg/mL in data set [8]; 4 µg/mL in data set [17]; 4 µg/mL in [18]. The minimum inhibitory concentration (MIC) in data set [19] was 4 µg/mL; in data set [20], 2 µg/mL; in data set [21], 4 µg/mL. The compound also had an HC50 at 1 h in [5] above 1000 µg/mL.

Turning to `CCCCCCCCN(CCCCCCCC)C(=O)[C@@H](N)[C@@H](C)CC.Cl`, the outcome in [1], in data set [2], in data set [7], in data set [9] and in [10] was Active. Moreover, the MIC in [11] was 4 µg/mL; in data set [12], 4 µg/mL; in [3], above 128 µg/mL; in data set [4], 4 µg/mL; in data set [6], above 128 µg/mL; in data set [13], 4 µg/mL. The minimum inhibitory concentration (MIC) in data set [14], in data set [15], in [16], in data set [8], in [17] and in data set [18] was 4 µg/mL each time. Further, the MIC in data set [19], in data set [20] and in data set [21] was 4 µg/mL throughout. Moreover, the HC50 at 1 h in [5] is 293 µg/mL.
